Assay results: ChEMBL document CHEMBL4373647, “Design, synthesis, and antimicrobial evaluation of 1,4-dihydroindeno[1,2-c]pyrazole tethered carbohydrazide hybrids: exploring their in silico ADMET, ergosterol inhibition and ROS inducing potential” (Medchemcomm, 2019)
In brackets after ≈: the same amount, converted by molar mass. Activity calls are given as the source filed them. The calls are words filed in the database; no cut-off is given here.

Experiments:
Micrococcus luteus = experiment: Antibacterial activity against Micrococcus luteus MTCC 2470 assessed as inhibition of bacterial growth incubated for 24 hrs by agar well diffusion method; type: functional
Procedure, shortened: (§1)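 Strains from MTCC; inoculum at 0.5 McFarland spread on Mueller-Hinton agar; 6 mm wells loaded with compound over 125–0.97 µg/mL; ciprofloxacin positive control (same range), DMSO negative control. Plates held 24 h at 37 °C; MIC taken as lowest concentration giving a clear inhibition zone. Triplicate runs, mean MIC reported.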

Staphylococcus aureus [1] = experiment: Antibacterial activity against Staphylococcus aureus MTCC 96 assessed as inhibition of bacterial growth incubated for 24 hrs by agar well diffusion method; type: functional; procedure, shortened: as §1
Staphylococcus aureus [2] = experiment: Antibacterial activity against Staphylococcus aureus MLS-16 MTCC 2940 assessed as inhibition of bacterial growth incubated for 24 hrs by agar well diffusion method; type: functional; procedure, shortened: as §1
Bacillus subtilis = experiment: Antibacterial activity against Bacillus subtilis MTCC 121 assessed as inhibition of bacterial growth incubated for 24 hrs by agar well diffusion method; type: functional; procedure, shortened: as §1
Escherichia coli = experiment: Antibacterial activity against Escherichia coli MTCC 739 assessed as inhibition of bacterial growth incubated for 24 hrs by agar well diffusion method; type: functional; procedure, shortened: as §1
Pseudomonas aeruginosa = experiment: Antibacterial activity against Pseudomonas aeruginosa MTCC 2453 assessed as inhibition of bacterial growth incubated for 24 hrs by agar well diffusion method; type: functional; procedure, shortened: as §1
Raoultella planticola = experiment: Antibacterial activity against Klebsiella planticola MTCC 530 assessed as inhibition of bacterial growth incubated for 24 hrs by agar well diffusion method; type: functional; procedure, shortened: as §1
Candida albicans [3] = experiment: Antifungal activity against Candida albicans MTCC 3017 assessed as inhibition of fungal growth incubated for 24 hrs by agar well diffusion method; type: functional; settings: MTCC 3017, 24 h
Procedure, shortened: (§2)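 Candida strains from MTCC, pre-cultured and spread on Mueller Hinton agar. Wells received compound dissolved in 10% DMSO, 125–0.97 µg/mL; miconazole standard over the same range, DMSO negative control. After 24 h at 37 °C, MIC was read as the lowest concentration giving an inhibition zone. Duplicate experiments, means given.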

Candida albicans [4] = experiment: Antifungal activity against Candida albicans MTCC 183 assessed as inhibition of fungal growth incubated for 24 hrs by agar well diffusion method; type: functional; settings: MTCC 183, 24 h; procedure, shortened: as §2
Candida albicans [5] = experiment: Antifungal activity against Candida albicans MTCC 227 assessed as inhibition of fungal growth incubated for 24 hrs by agar well diffusion method; type: functional; settings: MTCC 227, 24 h; procedure, shortened: as §2
Candida albicans [6] = experiment: Antifungal activity against Candida albicans MTCC 1637 assessed as inhibition of fungal growth incubated for 24 hrs by agar well diffusion method; type: functional; settings: MTCC 1637, 24 h; procedure, shortened: as §2
Candida albicans [7] = experiment: Antifungal activity against Candida albicans MTCC 3018 assessed as inhibition of fungal growth incubated for 24 hrs by agar well diffusion method; type: functional; settings: MTCC 3018, 24 h; procedure, shortened: as §2
Candida albicans [8] = experiment: Antifungal activity against Candida albicans MTCC 4748 assessed as inhibition of fungal growth incubated for 24 hrs by agar well diffusion method; type: functional; settings: MTCC 4748, 24 h; procedure, shortened: as §2
Candida albicans [9] = experiment: Antifungal activity against Candida albicans MTCC 7315 assessed as inhibition of fungal growth incubated for 24 hrs by agar well diffusion method; type: functional; settings: MTCC 7315, 24 h; procedure, shortened: as §2
Candida parapsilosis [10] = experiment: Antifungal activity against Candida parapsilosis MTCC 1744 assessed as inhibition of fungal growth incubated for 24 hrs by agar well diffusion method; type: functional; settings: Lodderomyces parapsilosis, MTCC 1744, 24 h; procedure, shortened: as §2
Nakaseomyces glabratus [11] = experiment: Antifungal activity against Candida glabrata MTCC 3019 assessed as inhibition of fungal growth incubated for 24 hrs by agar well diffusion method; type: functional; settings: MTCC 3019, 24 h; procedure, shortened: as §2
Pichia sporocuriosa [12] = experiment: Antifungal activity against Issatchenkia hanoiensis MTCC 4755 assessed as inhibition of fungal growth incubated for 24 hrs by agar well diffusion method; type: functional; settings: MTCC 4755, 24 h; procedure, shortened: as §2
MRC5 = experiment: Cytotoxicity against human MRC5 cells incubated for 48 hrs by MTT assay; type: cell-based; settings: MRC5, 48 h
Procedure, shortened: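 Normal human lung MRC5 cells grown 24 h in 96-well plates, then exposed to a range of compound concentrations for 48 h. MTT (250 µg/mL) added for 2 h, medium replaced by DMSO, absorbance read at 570 nm. Miconazole positive control, DMSO negative control. Triplicates, mean ± S.D.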

[13] = biological target: Lanosterol 14-alpha demethylase (Candida albicans (strain SC5314 / ATCC MYA-2876) (Yeast), UniProt P10613); experiment: Inhibition of CYP51 in Candida albicans MTCC 3017 assessed as reduction in ergosterol level incubated for 20 hrs by UV-visible spectrophotometry analysis
Procedure, shortened: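 Modified Breivik–Owades sterol method: Mueller Hinton broth with compound at 0, 2, 4, 8, 16 µg/mL, inoculated with single Candida colonies, shaken at 200 rpm for 20 h at 30 °C. Pellets washed and weighed, saponified in 25% alcoholic KOH for 70 min at 90 °C, sterols extracted into n-heptane, diluted 1:5 in ethanol and scanned at 230–310 nm. Triplicates.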

Pichia kudriavzevii [14] = experiment: Antifungal activity against Candida krusei MTCC 3020 assessed as inhibition of fungal growth incubated for 24 hrs by agar well diffusion method; type: functional; settings: MTCC 3020, 24 h; procedure, shortened: as §2
Pichia kudriavzevii [15] = experiment: Fungicidal activity against Candida krusei MTCC 3020 assessed as fungal killing incubated for 24 hrs; type: functional; settings: MTCC 3020, 24 h
Procedure, shortened: (§3)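 Compound at 125–0.97 µg/mL in Mueller Hinton broth in microcentrifuge tubes, each Candida strain added, held 24 h at 37 °C. 10 µL of the treated suspension plated on Mueller Hinton agar and incubated a further 24 h at 37 °C. MFC is the lowest concentration that kills the strain. Duplicates, means reported.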

Candida albicans [16] = experiment: Fungicidal activity against Candida albicans MTCC 183 assessed as fungal killing incubated for 24 hrs; type: functional; settings: MTCC 183, 24 h; procedure, shortened: as §3
Candida albicans [17] = experiment: Fungicidal activity against Candida albicans MTCC 227 assessed as fungal killing incubated for 24 hrs; type: functional; settings: MTCC 227, 24 h; procedure, shortened: as §3
Candida albicans [18] = experiment: Fungicidal activity against Candida albicans MTCC 1637 assessed as fungal killing incubated for 24 hrs; type: functional; settings: MTCC 1637, 24 h; procedure, shortened: as §3
Candida albicans [19] = experiment: Fungicidal activity against Candida albicans MTCC 3018 assessed as fungal killing incubated for 24 hrs; type: functional; settings: MTCC 3018, 24 h; procedure, shortened: as §3
Candida albicans [20] = experiment: Fungicidal activity against Candida albicans MTCC 4748 assessed as fungal killing incubated for 24 hrs; type: functional; settings: MTCC 4748, 24 h; procedure, shortened: as §3
Candida albicans [21] = experiment: Fungicidal activity against Candida albicans MTCC 7315 assessed as fungal killing incubated for 24 hrs; type: functional; settings: MTCC 7315, 24 h; procedure, shortened: as §3
Candida parapsilosis [22] = experiment: Fungicidal activity against Candida parapsilosis MTCC 1744 assessed as fungal killing incubated for 24 hrs; type: functional; settings: Lodderomyces parapsilosis, MTCC 1744, 24 h; procedure, shortened: as §3
Nakaseomyces glabratus [23] = experiment: Fungicidal activity against Candida glabrata MTCC 3019 assessed as fungal killing incubated for 24 hrs; type: functional; settings: MTCC 3019, 24 h; procedure, shortened: as §3
Pichia sporocuriosa [24] = experiment: Fungicidal activity against Issatchenkia hanoiensis MTCC 4755 assessed as fungal killing incubated for 24 hrs; type: functional; settings: MTCC 4755, 24 h; procedure, shortened: as §3
Candida albicans [25] = experiment: Ratio of MFC to MIC against Candida albicans MTCC 183; type: functional
Candida albicans [26] = experiment: Ratio of MFC to MIC against Candida albicans MTCC 227; type: functional
Procedure, shortened: (§4)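 MIC by agar well diffusion: Candida lawns on Mueller-Hinton agar, wells loaded with compound in 10% DMSO (125–0.97 µg/mL), 24 h at 37 °C, lowest concentration giving an inhibition zone. MFC: compound in Mueller-Hinton broth (125–0.97 µg/mL) with yeast, 24 h at 37 °C, 10 µL plated on agar, lowest killing concentration after 24 h. Ratio is MFC/MIC.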

Candida albicans [27] = experiment: Ratio of MFC to MIC against Candida albicans MTCC 1637; type: functional
Candida albicans [28] = experiment: Ratio of MFC to MIC against Candida albicans MTCC 3018; type: functional; procedure, shortened: as §4
Candida albicans [29] = experiment: Ratio of MFC to MIC against Candida albicans MTCC 4748; type: functional; procedure, shortened: as §4
Candida albicans [30] = experiment: Ratio of MFC to MIC against Candida albicans MTCC 7315; type: functional; procedure, shortened: as §4
Candida parapsilosis [31] = experiment: Ratio of MFC to MIC against Candida parapsilosis MTCC 1744; type: functional; procedure, shortened: as §4
Nakaseomyces glabratus [32] = experiment: Ratio of MFC to MIC against Candida glabrata MTCC 3019; type: functional; procedure, shortened: as §4
Pichia kudriavzevii [33] = experiment: Ratio of MFC to MIC against Candida krusei MTCC 3020; type: functional; procedure, shortened: as §4
Pichia sporocuriosa [34] = experiment: Ratio of MFC to MIC against Issatchenkia hanoiensis MTCC 4755; type: functional; procedure, shortened: as §4
Candida albicans [35] = experiment: Induction of ROS generation in Candida albicans MTCC 3017 assessed as accumulation of intracellular ROS level by measuring fluorescence intensity at 5 to 25 ug/ml after 24 hrs by DCFH-DA probe based fluorimetric assay; type: functional, organism-based
Procedure, shortened: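 C. albicans MTCC 3017 biofilms grown 24 h at 37 °C in 96-well plates, then treated 24 h with compound at 0, 5, 10, 15, 20, 25 µg/mL; untreated cells served as control. Cells then loaded with 10 µM DCFH-DA for 24 h in the dark, and fluorescence read at 485 nm excitation and 535 nm emission. Triplicates.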

Sequence of Lanosterol 14-alpha demethylase (P10613 whole entry): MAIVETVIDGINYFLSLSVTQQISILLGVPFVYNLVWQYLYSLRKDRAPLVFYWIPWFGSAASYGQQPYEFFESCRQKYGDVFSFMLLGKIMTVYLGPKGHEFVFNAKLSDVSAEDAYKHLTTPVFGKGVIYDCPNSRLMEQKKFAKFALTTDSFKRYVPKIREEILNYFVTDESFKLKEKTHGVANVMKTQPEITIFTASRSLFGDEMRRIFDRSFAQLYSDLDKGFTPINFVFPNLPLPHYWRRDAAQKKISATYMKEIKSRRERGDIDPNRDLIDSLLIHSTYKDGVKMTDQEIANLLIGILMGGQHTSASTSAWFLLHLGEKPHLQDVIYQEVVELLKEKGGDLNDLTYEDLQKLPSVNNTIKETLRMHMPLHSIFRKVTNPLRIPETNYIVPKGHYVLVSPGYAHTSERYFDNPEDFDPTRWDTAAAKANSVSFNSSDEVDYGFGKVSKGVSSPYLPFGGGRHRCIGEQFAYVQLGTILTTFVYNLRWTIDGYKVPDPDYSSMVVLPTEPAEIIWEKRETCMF

Clc1ccc(COC(Cn2ccnc2)c2ccc(Cl)cc2Cl)c(Cl)c1 (stereo unspecified) [MICONAZOLE]
MIC (Micrococcus luteus): inactive
MIC (Staphylococcus aureus [1]): inactive
MIC (Staphylococcus aureus [2]): inactive
MIC (Bacillus subtilis): inactive
MIC (Escherichia coli): inactive
MIC (Pseudomonas aeruginosa): inactive
MIC (Raoultella planticola): inactive
MIC (Candida albicans [3]): 3.9 µg/mL (≈ 9.37 µM)
MIC (Candida albicans [4]): 3.9 µg/mL (≈ 9.37 µM)
MIC (Candida albicans [5]): 3.9 µg/mL (≈ 9.37 µM)
MIC (Candida albicans [6]): 3.9 µg/mL (≈ 9.37 µM)
MIC (Candida albicans [7]): 3.9 µg/mL (≈ 9.37 µM)
MIC (Candida albicans [8]): 3.9 µg/mL (≈ 9.37 µM)
MIC (Candida albicans [9]): 3.9 µg/mL (≈ 9.37 µM)
MIC (Candida parapsilosis [10]): 3.9 µg/mL (≈ 9.37 µM)
MIC (Nakaseomyces glabratus [11]): 3.9 µg/mL (≈ 9.37 µM)
MIC (Pichia sporocuriosa [12]): 3.9 µg/mL (≈ 9.37 µM)
IC50 (MRC5): 61.7 µg/mL (≈ 148 µM)
inhibition (INH) [13]: Dose-dependent effect
MIC (Pichia kudriavzevii [14]): 3.9 µg/mL (≈ 9.37 µM)
MFC (Pichia kudriavzevii [15]): 7.8 µg/mL (≈ 18.7 µM)
MFC (Candida albicans [16]): 7.8 µg/mL (≈ 18.7 µM)
MFC (Candida albicans [17]): 7.8 µg/mL (≈ 18.7 µM)
MFC (Candida albicans [18]): 7.8 µg/mL (≈ 18.7 µM)
MFC (Candida albicans [19]): 7.8 µg/mL (≈ 18.7 µM)
MFC (Candida albicans [20]): 7.8 µg/mL (≈ 18.7 µM)
MFC (Candida albicans [21]): 7.8 µg/mL (≈ 18.7 µM)
MFC (Candida parapsilosis [22]): 7.8 µg/mL (≈ 18.7 µM)
MFC (Nakaseomyces glabratus [23]): 7.8 µg/mL (≈ 18.7 µM)
MFC (Pichia sporocuriosa [24]): 7.8 µg/mL (≈ 18.7 µM)
Ratio (Candida albicans [25]): 2
Ratio (Candida albicans [26]): 2
Ratio (Candida albicans [27]): 2
Ratio (Candida albicans [28]): 2
Ratio (Candida albicans [29]): 2
Ratio (Candida albicans [30]): 2
Ratio (Candida parapsilosis [31]): 2
Ratio (Nakaseomyces glabratus [32]): 2
Ratio (Pichia kudriavzevii [33]): 2
Ratio (Pichia sporocuriosa [34]): 2
Activity (Candida albicans [35]): Active
